From the M2OR odorant receptor database

How the values were obtained:
Details in all cases: stereoisomer not certain
OR2M3 D11N = system: OR2M3 D11N
In short: (§1)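 Values were gathered from published papers (main text and supplementary material), with extra details requested from the original authors when needed, and checked for typos and inconsistencies. Each receptor–molecule pair is called responsive (active) if the original authors judged the measured signal statistically different from baseline, and non-responsive (inactive) otherwise. Assay methods varied by source, often transient mammalian cell-line luciferase assays. Recorded details include cell line, G-protein, co-transfected protein and tags.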

OR2M3 I13L A33G M144T = system: OR2M3 I13L A33G M144T
In short: as §1

OR2M3 I13L A33G R266H = system: OR2M3 I13L A33G R266H
In short: as §1

OR2M3 I13L A33G = system: OR2M3 I13L A33G
In short: as §1

OR2M3 I13L M144T = system: OR2M3 I13L M144T
In short: as §1

OR2M3 I13L = system: OR2M3 I13L
In short: as §1

OR2M3 I198V = system: OR2M3 I198V
In short: as §1

OR2M3 I289N = system: OR2M3 I289N
In short: as §1

OR2M3 L63F = system: OR2M3 L63F
In short: as §1

OR2M3 M144T = system: OR2M3 M144T
In short: as §1

Sequence of OR2M3 I198V (as listed by the source, stated change not applied): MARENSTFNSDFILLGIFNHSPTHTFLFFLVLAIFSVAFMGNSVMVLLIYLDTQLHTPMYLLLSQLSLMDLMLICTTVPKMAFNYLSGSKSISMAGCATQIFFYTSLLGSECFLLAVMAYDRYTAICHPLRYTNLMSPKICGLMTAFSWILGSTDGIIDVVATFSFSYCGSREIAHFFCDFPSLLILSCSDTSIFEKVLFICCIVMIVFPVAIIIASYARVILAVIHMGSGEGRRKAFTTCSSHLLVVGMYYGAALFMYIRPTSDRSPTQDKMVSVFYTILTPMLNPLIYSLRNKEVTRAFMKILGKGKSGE
Sequence of OR2M3 I13L (as listed by the source, stated change not applied): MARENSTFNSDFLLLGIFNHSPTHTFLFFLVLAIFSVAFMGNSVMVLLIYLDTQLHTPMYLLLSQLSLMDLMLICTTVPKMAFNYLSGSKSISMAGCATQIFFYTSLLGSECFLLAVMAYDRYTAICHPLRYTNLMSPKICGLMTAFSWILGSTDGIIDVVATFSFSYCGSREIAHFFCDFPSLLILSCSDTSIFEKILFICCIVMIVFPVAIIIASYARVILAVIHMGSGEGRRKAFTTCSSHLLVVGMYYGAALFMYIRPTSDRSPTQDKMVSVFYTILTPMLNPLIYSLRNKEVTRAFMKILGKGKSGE
Sequence of OR2M3 M144T (as listed by the source, stated change not applied): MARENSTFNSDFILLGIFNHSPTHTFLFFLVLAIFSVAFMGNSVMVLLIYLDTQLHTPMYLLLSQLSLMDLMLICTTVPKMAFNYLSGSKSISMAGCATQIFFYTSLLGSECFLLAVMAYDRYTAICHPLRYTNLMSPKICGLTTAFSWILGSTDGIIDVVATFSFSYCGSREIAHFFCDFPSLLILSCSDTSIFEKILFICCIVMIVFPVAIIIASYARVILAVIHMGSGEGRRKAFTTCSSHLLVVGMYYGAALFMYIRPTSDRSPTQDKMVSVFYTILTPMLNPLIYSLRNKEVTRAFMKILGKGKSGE
Sequence of OR2M3 D11N (as listed by the source, stated change not applied): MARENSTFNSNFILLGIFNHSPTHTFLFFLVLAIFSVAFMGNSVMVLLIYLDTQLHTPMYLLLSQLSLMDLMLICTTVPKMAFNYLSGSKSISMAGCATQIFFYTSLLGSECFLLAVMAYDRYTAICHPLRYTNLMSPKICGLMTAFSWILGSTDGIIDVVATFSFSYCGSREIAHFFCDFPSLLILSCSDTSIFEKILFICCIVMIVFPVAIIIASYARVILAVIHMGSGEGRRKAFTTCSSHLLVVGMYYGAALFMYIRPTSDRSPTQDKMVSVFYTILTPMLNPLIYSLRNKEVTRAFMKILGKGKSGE
Sequence of OR2M3 I289N (as listed by the source, stated change not applied): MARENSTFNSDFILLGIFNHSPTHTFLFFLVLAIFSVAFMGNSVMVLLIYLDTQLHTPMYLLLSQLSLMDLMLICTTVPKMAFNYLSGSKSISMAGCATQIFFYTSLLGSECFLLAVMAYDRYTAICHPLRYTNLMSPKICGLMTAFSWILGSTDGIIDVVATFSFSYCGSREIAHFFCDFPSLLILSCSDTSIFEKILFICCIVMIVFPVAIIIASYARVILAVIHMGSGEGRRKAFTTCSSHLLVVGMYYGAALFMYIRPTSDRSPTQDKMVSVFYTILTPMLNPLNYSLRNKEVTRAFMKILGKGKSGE
Sequence of OR2M3 L63F (as listed by the source, stated change not applied): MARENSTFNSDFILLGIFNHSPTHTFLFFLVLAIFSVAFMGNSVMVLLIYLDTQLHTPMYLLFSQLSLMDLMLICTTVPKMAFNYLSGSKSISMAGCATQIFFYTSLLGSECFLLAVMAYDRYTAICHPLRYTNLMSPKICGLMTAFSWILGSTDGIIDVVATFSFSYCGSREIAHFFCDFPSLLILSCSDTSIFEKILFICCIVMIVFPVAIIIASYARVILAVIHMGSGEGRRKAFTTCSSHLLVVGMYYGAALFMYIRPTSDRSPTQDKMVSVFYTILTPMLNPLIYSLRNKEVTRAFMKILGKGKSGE

CCC(S)C(C)CO (stereo not given)
odorant receptor agonist call (OR2M3 D11N): active
odorant receptor agonist call (OR2M3 I13L A33G M144T): inactive
odorant receptor agonist call (OR2M3 I13L A33G R266H): active
odorant receptor agonist call (OR2M3 I13L A33G): active
odorant receptor agonist call (OR2M3 I13L M144T): active
odorant receptor agonist call (OR2M3 I13L): active
odorant receptor agonist call (OR2M3 I198V): active
odorant receptor agonist call (OR2M3 I289N): inactive
odorant receptor agonist call (OR2M3 L63F): inactive
odorant receptor agonist call (OR2M3 M144T): active
